Laboratory results published in ChEMBL document CHEMBL1144579, “Synthesis and antiparasitic evaluation of bis-2,5-[4-guanidinophenyl]thiophenes” (Eur J Med Chem, 2007).
Activity calls are given as the source filed them. The rule behind the calls is not given here.

How the values were obtained:
[1] = test system: Trypanosoma brucei rhodesiense; assay: Antiparasitic activity against Trypanosoma brucei rhodesiense STIB900; type: functional, organism-based
In short: (§1)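 In vitro IC50s against T. b. rhodesiense STIB900 and P. falciparum K1 are means of at least two independent experiments. The IC50 values averaged for each compound were within a factor of two of each other.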

Plasmodium falciparum = assay: Antiparasitic activity against Plasmodium falciparum K1; type: functional, organism-based; in short: as §1
Leishmania donovani = assay: Antiparasitic activity against Leishmania donovani; type: functional, organism-based
Trypanosoma cruzi = assay: Antiparasitic activity against Trypanosoma cruzi Tulahuen LacZ C4; type: functional, organism-based
L6 = assay: Cytotoxicity against rat L6 cells by alamar blue assay; type: cell-based
[2] = test system: Trypanosoma brucei rhodesiense; assay: Antitrypanosomal activity in Trypanosoma brucei rhodesiense STIB900 infected mouse at 20 mg/kg, ip administered for 4 days; type: functional, organism-based; parameters: dose 20 mg/kg
Mus musculus [3] = assay: Survival of Trypanosoma brucei rhodesiense STIB900 infected mouse at 20 mg/kg, ip administered for 4 days; type: functional; details: route intraperitoneal
Mus musculus [4] = assay: Survival of Trypanosoma brucei rhodesiense STIB900 infected mouse at 5 mg/kg, ip administered for 4 days; type: functional; details: route intraperitoneal

| Structure (SMILES) | IC50 [1] | IC50 (Plasmodium falciparum) | IC50 (Leishmania donovani) | IC50 (Trypanosoma cruzi) | IC50 (L6) | Activity [2] | Survival (Mus musculus [3]) | Survival (Mus musculus [4]) |
| --- | --- | --- | --- | --- | --- | --- | --- | --- |
| N=C(Nc1ccc(-c2ccc(-c3ccc(NC(=N)NC4CCCCC4)cc3)s2)cc1)NC1CCCCC1 | 354 nM | 160 nM | 2500 nM | 1700 nM | 4300 nM | – | – | – |
| N=C(N)c1ccc(OCCCCCOc2ccc(C(=N)N)cc2)cc1 [PENTAMIDINE] | – | – | 1900 nM | 5350 nM | – | inactive | 40.8 days | – |
| CCN(CC)CCCC(C)Nc1ccnc2cc(Cl)ccc12 (centres undefined) [CHLOROQUINE] | – | – | – | – | 188000 nM | – | – | – |
| N=C(N)c1ccc(-c2ccc(-c3ccc(C(=N)N)cc3)o2)cc1 [FURAMIDINE] | – | – | 2800 nM | 23300 nM | – | inactive | >52.5 days | – |
| Cc1ccc(NC(=N)Nc2ccc(-c3ccc(-c4ccc(NC(=N)Nc5ccc(C)cc5)cc4)s3)cc2)cc1 | 573 nM | 42.7 nM | 16000 nM | 3700 nM | 1100 nM | – | – | – |
| CNC(=N)Nc1ccc(-c2ccc(-c3ccc(NC(=N)NC)cc3)s2)cc1 | 6.2 nM | 23 nM | 6200 nM | 30500 nM | 54300 nM | – | >40.25 days | – |
| N=C(Nc1ccccc1)Nc1ccc(-c2ccc(-c3ccc(NC(=N)Nc4ccccc4)cc3)s2)cc1 | 1900 nM | 154 nM | 35000 nM | 9900 nM | 2500 nM | – | – | – |
| CC(C)NC(=N)Nc1ccc(-c2ccc(-c3ccc(NC(=N)NC(C)C)cc3)s2)cc1 | 116 nM | 107 nM | 11000 nM | 28200 nM | 69400 nM | – | – | >34 days |
| N=C(N)Nc1ccc(-c2ccc(-c3ccc(NC(=N)N)cc3)s2)cc1 | 28 nM | 3.6 nM | 6700 nM | 154000 nM | 100000 nM | inactive | 43 days | – |
| N=C(Nc1ccc(-c2ccc(-c3ccc(NC(=N)NC4CCCC4)cc3)s2)cc1)NC1CCCC1 | 306 nM | 134 nM | 1500 nM | 8400 nM | 15900 nM | – | >39.5 days | – |
